In ChEMBL document CHEMBL1165991, “Synthesis and in vitro evaluation of novel 1,2,4-triazine derivatives as neuroprotective agents” (Bioorg Med Chem, 2010):
The source made the active and inactive calls. The rule behind the calls is not given here.

Experiments:
[1] = tested on: PC-12; test: Cytotoxicity against rat differentiated PC12 cells at 0.5 to 20 uM after 24 hrs by MTT assay; format: cell-based; settings: pc-12, 24 h
Procedure, shortened: (§1)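 PC12 cells grown in DMEM with 10% FBS and penicillin–streptomycin at 37 °C, 5% CO2. Differentiated cells were primed with NGF 50 ng/ml every other day for 6 days; undifferentiated cells had no NGF. Compound 0.5–20 μM without H2O2; MTT read at 24 h. Formazan dissolved in DMSO, A550 as % of control; mean ± S.D., n = 3.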

[2] = tested on: PC-12; test: Neuroprotective activity in differentiated rat PC12 cells assessed as inhibition of H2O2-induced NF-kappaB nucleus accumulation treated 3 hrs before H2O2 challenge measured after 24 hrs by Western blot relative to untreated control; format: functional
Procedure, shortened: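 Differentiated PC12 cells were pretreated 3 h with compound, then given H2O2 150 μM for 24 h. Nuclear protein (20 μg) was run on 12% SDS–PAGE, blotted to PVDF, probed with anti-NF-κB and reprobed for β-actin, with ECL detection. Band densities were taken as a ratio; median of three independent experiments.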

[3] = tested on: PC-12; test: Neuroprotective activity in differentiated rat PC12 cells assessed as decrease of H2O2-induced cleaved caspase 3 level treated 3 hrs before H2O2 challenge measured after 24 hrs by Western blot relative to untreated control; format: functional
Procedure, shortened: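 PC12 cells grown in DMEM with 10% FBS at 37 °C, 5% CO2, and differentiated with NGF (50 ng/ml) every other day for 6 days. Pretreated 3 h with compound, then H2O2 (150 μM) added with compound for 24 h. Twenty μg protein run on 12% SDS-PAGE and blotted for cleaved caspase-3, reprobed for β-actin. ECL detection, densitometry ratio, median of three independent experiments.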

[4] = tested on: PC-12; test: Neuroprotective activity in rat differentiated PC12 cells assessed as protection against H2O2-induced cell death at 10 uM treated 3 hrs before H2O2 challenge measured after 24 hrs by MTT assay relative to control; format: functional
Procedure, shortened: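 Rat PC12 cells grown in DMEM with 10% FBS and penicillin–streptomycin at 37 °C, 5% CO2, then differentiated with NGF (50 ng/ml) every other day for 6 days. Compounds (0.5–20 µM) were added 3 h before H2O2 (150 µM) and kept present for 24 h more. MTT reduction, formazan dissolved in DMSO, A550; % of control cells; mean ± S.D., n = 3.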

[5] = tested on: PC-12; test: Neuroprotective activity in differentiated rat PC12 cells assessed as protection against H2O2-induced apoptosis at 10 uM treated 3 hrs before H2O2 challenge measured after 24 hrs by acridine orange/ethidium bromide double staining method; format: functional
Procedure, shortened: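 NGF-differentiated PC12 cells were pretreated with compound, then given H2O2 150 μM for 24 h. Cells were harvested, washed in PBS and set to 10^6/ml, then stained with AO/EB (1:1, final 100 μg/ml). Fluorescence microscopy scored viable, early or late apoptotic, and necrotic nuclei in 10 random fields; three repeats.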

[6] = tested on: PC-12; test: Neuroprotective activity in rat undifferentiated PC12 cells assessed as protection against H2O2-induced cell death at 10 uM treated 3 hrs before H2O2 challenge measured after 24 hrs by MTT assay relative to control; format: functional
Procedure, shortened: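 Undifferentiated rat PC12 cells, grown in DMEM with 10% FBS and penicillin–streptomycin at 37 °C, 5% CO2, were seeded in 96-well plates. They were pretreated 3 h with compounds (0.5–20 µM), then exposed to H2O2 for 24 h. Viability was read by MTT reduction, formazan dissolved in DMSO, A550, as % of control; mean ± S.D., n = 3.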

[7] = tested on: PC-12; test: Cytotoxicity against rat undifferentiated PC12 cells at 0.5 to 20 uM after 24 hrs by MTT assay; format: cell-based; settings: pc-12, 24 h; procedure, shortened: as §1
[8] = tested on: PC-12; test: Neuroprotective activity in rat NGF treated differentiated PC12 cells assessed as restoration of H2O2-induced neuronal shape change at 10 uM treated 3 hrs before H2O2 challenge measured after 24 hrs by fluorescence microscopy analysis; format: functional, cell-based
Procedure, shortened: (§2)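 PC12 cells were differentiated with NGF 50 ng/ml for 6 days, pretreated 3 h with compound, then exposed to H2O2 150 μM for 24 h. Morphology was judged by microscopy: cell shape, attachment to the plate surface and inter-neuronal networks.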

[9] = tested on: PC-12; test: Neuroprotective activity in rat NGF treated differentiated PC12 cells assessed as restoration of H2O2-induced network changes at 10 uM treated 3 hrs before H2O2 challenge measured after 24 hrs by fluorescence microscopy analysis; format: functional, cell-based; procedure, shortened: as §2
[10] = tested on: PC-12; test: Neuroprotective activity in rat differentiated PC12 cells assessed as protection against H2O2-induced cell death at 0.5 to 20 uM treated 3 hrs before H2O2 challenge measured after 24 hrs by MTT assay relative to control; format: functional, cell-based
Procedure, shortened: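 NGF-differentiated PC12 cells (50 ng/ml every other day, 6 days) were pretreated 3 h with compound at 0.5–20 μM, then given H2O2 150 μM with compound for a further 24 h. Viability by MTT: formazan in DMSO, A550, expressed as % of control cells; mean ± S.D., n = 3.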

[11] = tested on: PC-12; test: Neuroprotective activity in rat NGF treated differentiated PC12 cells assessed as restoration of H2O2-induced detached from culture plate at 10 uM treated 3 hrs before H2O2 challenge measured after 24 hrs by fluorescence microscopy analysis; format: functional, cell-based; procedure, shortened: as §2

CCSc1nnc(-c2ccccc2)c(-c2ccccc2)n1
Activity [1]: Non-toxic
fold change (FC) [2]: 1.56
fold change (FC) [3]: 1.64
Activity [4]: 54%
Activity [5]: 45%
Activity [6]: 59%
Activity [7]: Non-toxic

CCCCSc1nnc(-c2ccc(Cl)cc2)c(-c2ccc(Cl)cc2)n1
Activity [1]: Non-toxic
fold change (FC) [2]: 1.78
fold change (FC) [3]: 1.83
Activity [4]: 50%
Activity [5]: 40%
Activity [6]: 63%
Activity [7]: Non-toxic

CCCSc1nnc(-c2ccccc2)c(-c2ccccc2)n1
Activity [8]: inactive
Activity [9]: inactive
Activity [10]: inactive
Activity [11]: inactive

CSc1nnc(-c2ccc(Cl)cc2)c(-c2ccc(Cl)cc2)n1
Activity [8]: Active
Activity [9]: Active
Activity [1]: Non-toxic
fold change (FC) [2]: 4.04
fold change (FC) [3]: 4.59
Activity [4]: 83%
Activity [5]: 20%
Activity [11]: Active
Activity [6]: 88%
Activity [7]: Non-toxic

CCCSc1nnc(-c2ccc(Cl)cc2)c(-c2ccc(Cl)cc2)n1
Activity [1]: Non-toxic
fold change (FC) [2]: 1.89
fold change (FC) [3]: 1.92
Activity [4]: 45%
Activity [5]: 40%
Activity [6]: 60%
Activity [7]: Non-toxic

CCSc1nnc(-c2ccc(Cl)cc2)c(-c2ccc(Cl)cc2)n1
Activity [1]: Non-toxic
fold change (FC) [2]: 2
fold change (FC) [3]: 2
Activity [5]: 40%
Activity [6]: 58%
Activity [7]: Non-toxic

CSc1nnc(-c2ccccc2)c(-c2ccccc2)n1
Activity [1]: Non-toxic
fold change (FC) [2]: 1.79
fold change (FC) [3]: 1.91
Activity [4]: 47%
Activity [5]: 35%
Activity [6]: 53%
Activity [7]: Non-toxic

CCCCSc1nnc(-c2ccccc2)c(-c2ccccc2)n1
Activity [10]: inactive
